The source made the active and inactive calls.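 How the source made its calls, unless noted: active means inhibition above 20% together with a positive visual image hit; inconclusive means visual image hit but inhibition not above 20%; inactive means no visual image hit.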
Experiments:
[1] = inhibitors of TNFa-induced NFkB p65 translocation, primary screen, imaging, HUVEC, MLSMR starter and 10KST1 sets (AID 438); conditions: HUVEC TNFa-induced p65 nuclear translocation; cell count: measured here: nuclei count (cytotoxicity indicator), at 2.08 µM; inhibition: at 2 µM, stronger effect = higher value, 0% TNFa-plus-vehicle, 100% no-TNFa wells;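 further: compound added about 3h40 before a 20 min TNFalpha stimulation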;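 on inhibition: signal is the nuclear over cytoplasmic p65 intensity ratio per well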
[2] = inhibitors of mutant huntingtin aggregation, primary screen, imaging, exon1htt(103Q)mCFP cells, high-content imaging (AID 483;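 active means visual image review flags a hit and inhibition of aggregation exceeds 20%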;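 further: compound exposure lasted 3 days before fixation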;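 on nuclei count: percent of the per-plate median nuclei count of sample wells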); conditions: exon1htt(103Q)mCFP cell line, aggregate imaging, at 2 µM; inhibition of aggregation: stronger effect = higher value; nuclei count: measured here: cell count, toxicity
[3] = inhibitors of E-selectin induction by TNFa, primary screen, imaging, HUVEC, immunofluorescence, MLSMR starter and 10KST1 sets (AID 487;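 active means visually confirmed hit in the image check and inhibition above 20%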;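 on inhibition: signal is fraction of cell area covered by stained E-selectin grains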;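 on nuclei count: 100% = median nuclei count of all wells on the same plate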); conditions: HUVEC TNFalpha-induced E-selectin immunofluorescence imaging, at 2 µM; inhibition: stronger effect = higher value; nuclei count: measured here: cell number, toxicity
[4] = molecular target: Voltage-gated potassium channel subunit beta-2 (Rattus norvegicus) (UniProt P62483); test: KvBeta enzyme negative modulators, primary screen, biochemical, NADPH fluorescence (AID 622;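 active means fluorescence slope higher than the sample average by over 3 SD, cut at about -0.22 in these data, passing the limit was not always enough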;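 further: slope of raw intensity against log time taken from 70 to 1610 s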); conditions: recombinant KvBeta, 4-cyanobenzaldehyde reduction, at 10 µM, stronger effect = higher value
[5] = molecular target: Voltage-gated potassium channel subunit beta-2 (Rattus norvegicus) (UniProt P62483); test: KvBeta positive modulators, primary screen, biochemical, NADPH fluorescence (AID 623;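 active means NADPH fluorescence slope more negative than the mean of all samples by about 3 SD, 99.7% confidence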;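 further: fluorescence intensity change per second fitted from 20 to 320 s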); conditions: Recombinant KvBeta, NADPH fluorescence decrease slope, 10 min; at 10 µM; stronger effect = lower value
[6] = molecular target: Muscarinic acetylcholine receptor M4 (Homo sapiens) (UniProt P08173); test: compounds altering M4/GIRK thallium flux, either direction, primary screen, M4 allosteric agonist project, cell-based, HEK293 M4/GIRK, BTC-AM (AID 625;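 active means fluorescence slope after compound addition differing from the mean of all tested samples at 99.7% confidence, mostly higher but some lower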;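 further: thallium influx through GIRK channels coupled to M4 in HEK293 cells with BTC-AM dye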); conditions: at 10 µM, actives lie on both sides
Outline: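 assay system = HEK293 cells with M4 receptor and GIRK channels | medium = pH 7.3 thallium assay buffer | doses = 10 µM final, single point | timing = cells overnight at 37 °C, BTC-AM loading 1 h, reads 2 min total | signal = BTC-AM fluorescence, 1 Hz kinetic reads | read-out = post-addition slope, 15–24 s, of baseline-normalized fluorescence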

[7] = inhibitors of Sendai virus-induced IRF3 signaling, primary screen, TLR/RLR signaling modifier project, cell-based, Sendai virus stimulus, luciferase, 10K MLSCN set (AID 602276;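 active means inhibition at or above 50% at 10 µM; inactive means inhibition below 50%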;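 further: firefly luciferase from ISG56 promoter only with Renilla not read in this screen; 0% = Sendai virus plus DMSO and 100% = medium plus DMSO without virus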); conditions: HEK293 RL24 IRF3 luciferase reporter, at 10 µM, stronger effect = higher value
[8] = inhibitors of poly I:C-induced TLR3 signaling, primary screen, cell-based, poly I:C stimulus, luciferase, 10K MLSCN set (AID 602277;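 active means inhibition of the reporter signal at or above 50%; inactive means inhibition below 50%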); conditions: HEK293-TLR3 RL24 IRF3 luciferase reporter, at 10 µM, stronger effect = higher value

Voltage-gated potassium channel subunit beta-2 (Rattus norvegicus), sequence (P62483 whole entry, looked up): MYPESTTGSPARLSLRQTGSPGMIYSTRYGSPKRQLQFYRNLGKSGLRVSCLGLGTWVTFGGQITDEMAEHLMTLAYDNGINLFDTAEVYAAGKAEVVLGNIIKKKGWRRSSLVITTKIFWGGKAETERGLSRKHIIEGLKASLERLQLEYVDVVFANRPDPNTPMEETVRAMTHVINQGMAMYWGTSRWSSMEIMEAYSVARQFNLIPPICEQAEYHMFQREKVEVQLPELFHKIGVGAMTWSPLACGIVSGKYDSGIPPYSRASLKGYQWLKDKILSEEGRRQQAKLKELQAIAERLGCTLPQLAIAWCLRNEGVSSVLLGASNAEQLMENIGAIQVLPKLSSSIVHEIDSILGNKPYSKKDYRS
Muscarinic acetylcholine receptor M4 (Homo sapiens), sequence (P08173 whole entry, looked up): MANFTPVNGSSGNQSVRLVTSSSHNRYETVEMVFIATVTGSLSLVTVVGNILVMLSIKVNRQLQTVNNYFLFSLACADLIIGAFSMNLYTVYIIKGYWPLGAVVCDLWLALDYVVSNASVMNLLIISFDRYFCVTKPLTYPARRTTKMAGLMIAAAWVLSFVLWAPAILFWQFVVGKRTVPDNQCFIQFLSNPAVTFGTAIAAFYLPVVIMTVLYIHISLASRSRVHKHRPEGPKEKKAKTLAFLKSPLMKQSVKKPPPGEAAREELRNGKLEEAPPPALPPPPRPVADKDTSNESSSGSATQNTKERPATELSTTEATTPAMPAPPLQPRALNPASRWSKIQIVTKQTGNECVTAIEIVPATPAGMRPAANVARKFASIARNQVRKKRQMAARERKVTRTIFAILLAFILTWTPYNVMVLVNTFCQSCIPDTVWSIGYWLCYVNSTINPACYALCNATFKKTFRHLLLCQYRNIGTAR

Structure (SMILES)	cell count [1]	inhibition [1]	inhibition of aggregation [2]	nuclei count [2] [%]	inhibition [3]	nuclei count [3] [%]	fluorescence slope [4]	NADPH fluorescence slope [5]	fluorescence slope [6]	inhibition [7]	inhibition [8]
CCOP(=O)(c1ccc(N(C)C)cc1)C(O)c1cc(OC)c(OC)c(OC)c1 (stereo not drawn)	713	-0.6% (inactive)	0% (inactive)	113	10.2% (inactive)	103	-0.455 (inactive)	-4.5e-05 (inactive)	0.00563 (inactive)	4.26% (inactive)	21% (inactive)
CCOc1cccc(C(=O)Nc2cccc(-c3nc4ncccc4o3)c2C)c1	333	3.3% (inactive)	10.5% (inactive)	103	-46.8% (inactive)	108	-0.545 (inactive)	-3e-05 (inactive)	0.00572 (inactive)	11.9% (inactive)	-11.2% (inactive)
COc1ccccc1N1CCN(CCCNC(=O)Nc2ccccc2)CC1	377	8.7% (inactive)	8.2% (inactive)	96.1	-129% (inactive)	106	-0.449 (inactive)	1.8e-05 (inactive)	0.00541 (inactive)	15.3% (inactive)	23.9% (inactive)
COc1cc(-c2noc(-c3cccc(Cl)c3)n2)cc(OC)c1OC	778	-0.6% (inactive)	-21% (inactive)	103	-33.7% (inactive)	113	-0.568 (inactive)	2.5e-05 (inactive)	0.00623 (inactive)	6.15% (inactive)	-21.6% (inactive)
Cc1ccccc1OCCN1C(=O)NC2(CCc3ccccc32)C1=O (stereo not drawn)	414	-18.4% (inactive)	8.4% (inactive)	94.7	8.5% (inactive)	99.4	-0.297 (inactive)	-1.6e-05 (inactive)	0.00542 (inactive)	12% (inactive)	4.56% (inactive)
O=C(CC1CCCCC1)NCc1ccccn1	595	4.1% (inactive)	11.3% (inactive)	94.6	-42.2% (inactive)	116	-0.462 (inactive)	-5.1e-05 (inactive)	0.00493 (inactive)	11.5% (inactive)	12.6% (inactive)
CCCOc1cc(C)c(S(=O)(=O)N2CCN(C)CC2)cc1C	443	10.6% (inactive)	12.8% (inactive)	100	-11.9% (inactive)	96.1	-0.57 (inactive)	-3.7e-05 (inactive)	0.00349 (inactive)	7.65% (inactive)	10.4% (inactive)
CC(C)NC(=O)CSc1nnc(-c2ccc(C(C)(C)C)cc2)n1C	563	-16% (inactive)	-4.3% (inactive)	96.8	8% (inactive)	117	-0.465 (inactive)	5.2e-06 (inactive)	0.00698 (inactive)	4.36% (inactive)	1.25% (inactive)
